Laboratory results taken from ChEMBL document CHEMBL1157142, “Alkyl deoxy-arabino-hexopyranosides: synthesis, surface properties, and biological activities” (Bioorg Med Chem, 2008).
≈ marks a conversion by molar mass, not a printed value. Calls of active or inactive are those of the source. No cut-off for these calls is given here.

Legend:
Bacillus subtilis [1] = experiment: Antimicrobial activity against Bacillus subtilis ATCC 6633 after 16 to 20 hrs by broth dilution method; type: functional; details: for MIC: Bacillus subtilis, ATCC 6633
How it was run: (§1)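 Dilution method used overnight cultures and serial compound dilutions from 500 down to 1.95 µg/mL, with chloramphenicol from 50 to 0.195 µg/mL. Incubation was at 35 °C for 16–20 h, and MIC and MLC were determined. At least three replicates were run. Only compounds giving disk inhibition diameters of 11 mm or more were tested.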

Bacillus subtilis [2] = experiment: Antimicrobial activity against Bacillus subtilis ATCC 6633 assessed as diameter of the inhibition zone after 24 hrs by paper disk agar diffusion method; type: functional
How it was run: (§2)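 Overnight cultures were spread on agar: tryptone soy agar for Listeria, azide dextrose agar for Enterococcus, and nutrient agar for the other bacteria. 6.4 mm paper disks each received 300 µg of substance in 15 µL DMSO. Plates were incubated at 37 °C for 24 h and the inhibition-zone diameter measured. Chloramphenicol served as control. At least three replicates were run.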

Staphylococcus aureus [3] = experiment: Antimicrobial activity against Staphylococcus aureus ATCC 25923 assessed as diameter of the inhibition zone after 24 hrs by paper disk agar diffusion method; type: functional; how it was run: as §2
Pyricularia oryzae = experiment: Antimicrobial activity against Pyricularia oryzae DSMZ 62938 assessed as diameter of the inhibition zone after 48 hrs by paper disk agar diffusion method; type: functional
How it was run: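 Overnight culture spread on potato dextrose agar; 6.4 mm paper disks loaded with compound dissolved in DMSO. […] served as the reference control. Plates incubated at 25 °C for 48 h, then the diameter of the inhibition zone was measured in mm. At least three replicates.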

Bacillus cereus [4] = experiment: Antimicrobial activity against Bacillus cereus ATCC 11778 assessed as diameter of the inhibition zone after 24 hrs by paper disk agar diffusion method; type: functional; how it was run: as §2
Staphylococcus aureus [5] = experiment: Antimicrobial activity against Staphylococcus aureus ATCC 25923 after 16 to 20 hrs by broth dilution method; type: functional; details: for MIC: Staphylococcus aureus, ATCC 25923; how it was run: as §1
Pseudomonas aeruginosa = experiment: Antimicrobial activity against Pseudomonas aeruginosa ATCC 27853 assessed as diameter of the inhibition zone after 24 hrs by paper disk agar diffusion method; type: functional; how it was run: as §2
Enterococcus faecalis [6] = experiment: Antimicrobial activity against Enterococcus faecalis ATCC 29212 assessed as diameter of the inhibition zone after 24 hrs by paper disk agar diffusion method; type: functional; how it was run: as §2
Salmonella enteritidis = experiment: Antimicrobial activity against Salmonella enteritidis ATCC 13076 assessed as diameter of the inhibition zone after 24 hrs by paper disk agar diffusion method; type: functional, Salmonella enterica subsp. enterica serovar Enteritidis; how it was run: as §2
Aspergillus niger = experiment: Antimicrobial activity against Aspergillus niger ATCC 16404 assessed as diameter of the inhibition zone after 48 hrs by paper disk agar diffusion method; type: functional
How it was run: (§3)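 Fungal disk diffusion: overnight cultures were spread on potato dextrose agar. 6.4 mm paper disks each carried 300 µg of substance in 15 µL DMSO. Plates were incubated at 25 °C for 48 h and the inhibition-zone diameter read. Actidione was the control for A. niger and chloramphenicol for C. albicans. At least three replicates were run.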

Listeria monocytogenes [7] = experiment: Antimicrobial activity against Listeria monocytogenes ATCC 7644 assessed as diameter of the inhibition zone after 24 hrs by paper disk agar diffusion method; type: functional; how it was run: as §2
Bacillus cereus [8] = experiment: Antimicrobial activity against Bacillus cereus ATCC 11778 after 16 to 20 hrs by broth dilution method; type: functional; details: for MIC: Bacillus cereus, ATCC 11778; how it was run: as §1
Candida albicans = experiment: Antimicrobial activity against Candida albicans ATCC 10231 assessed as diameter of the inhibition zone after 48 hrs by paper disk agar diffusion method; type: functional; how it was run: as §3
Escherichia coli = experiment: Antimicrobial activity against Escherichia coli ATCC 8739 assessed as diameter of the inhibition zone after 24 hrs by paper disk agar diffusion method; type: functional; how it was run: as §2
Listeria monocytogenes [9] = experiment: Antimicrobial activity against Listeria monocytogenes ATCC 7644 after 16 to 20 hrs by broth dilution method; type: functional; details: for MIC: Listeria monocytogenes, ATCC 7644; how it was run: as §1
Enterococcus faecalis [10] = experiment: Antimicrobial activity against Enterococcus faecalis ATCC 29212 after 16 to 20 hrs by broth dilution method; type: functional; details: for MIC: Enterococcus faecalis, ATCC 29212; how it was run: as §1
[11] = Cytotoxicity against human peripheral blood lymphocytes assessed as mitotic index at 10 ug/mL; details: pbl
How it was run: (§4)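 Heparinized whole blood from healthy donors was cultured in Ham's F-10 with 15% fetal calf serum, phytohemagglutinin, L-glutamine, streptomycin and penicillin. Compounds at 10 or 100 µg/mL were added after 24 h and culture continued to 48 h. Colcemid (0.5 µg/mL final) was present for the last 3 h. Mitotic index was scored on metaphase spreads at 500×. 2% H2O2 was the positive control.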

[12] = Cytotoxicity against human peripheral blood lymphocytes assessed as mitotic index at 100 ug/mL; details: pbl; how it was run: as §4
Bacillus cereus [13] = experiment: Antimicrobial activity against Bacillus cereus ATCC 11778 after 1 year; type: functional, organism-based

CCCCCCCCO[C@H]1C[C@H](O)[C@@H](O)[C@H](C)O1
MLC (Bacillus subtilis [1]): >500 µg/mL | MIC (Bacillus subtilis [1]): 250 µg/mL (≈ 960 µM) | inhibition zone (IZ) (Bacillus subtilis [2]): 12 mm | inhibition zone (IZ) (Staphylococcus aureus [3]): 11 mm | inhibition zone (IZ) (Pyricularia oryzae): 13 mm | inhibition zone (IZ) (Bacillus cereus [4]): 12 mm | MLC (Staphylococcus aureus [5]): 500 µg/mL (≈ 1920 µM) | MIC (Staphylococcus aureus [5]): 500 µg/mL (≈ 1920 µM) | inhibition zone (IZ) (Pseudomonas aeruginosa): 8 mm | inhibition zone (IZ) (Enterococcus faecalis [6]): 10 mm | inhibition zone (IZ) (Salmonella enteritidis): <6.4 mm | inhibition zone (IZ) (Aspergillus niger): <6.4 mm | inhibition zone (IZ) (Listeria monocytogenes [7]): 10 mm | MLC (Bacillus cereus [8]): 500 µg/mL (≈ 1920 µM) | MIC (Bacillus cereus [8]): 250 µg/mL (≈ 960 µM) | inhibition zone (IZ) (Candida albicans): 10 mm | inhibition zone (IZ) (Escherichia coli): 8 mm

CCCCCCCCO[C@@H]1C[C@H](O)[C@@H](O)[C@H](C)O1
MIC (Bacillus subtilis [1]): > 500 µg/mL | inhibition zone (IZ) (Bacillus subtilis [2]): 10 mm | inhibition zone (IZ) (Staphylococcus aureus [3]): 12 mm | inhibition zone (IZ) (Pyricularia oryzae): <6.4 mm | MIC (Listeria monocytogenes [9]): > 500 µg/mL | inhibition zone (IZ) (Bacillus cereus [4]): 12 mm | MIC (Staphylococcus aureus [5]): > 500 µg/mL | inhibition zone (IZ) (Pseudomonas aeruginosa): 9 mm | inhibition zone (IZ) (Enterococcus faecalis [6]): 9 mm | inhibition zone (IZ) (Salmonella enteritidis): <6.4 mm | inhibition zone (IZ) (Aspergillus niger): <6.4 mm | inhibition zone (IZ) (Listeria monocytogenes [7]): 10 mm | MIC (Bacillus cereus [8]): > 500 µg/mL | inhibition zone (IZ) (Candida albicans): 11 mm | inhibition zone (IZ) (Escherichia coli): 9 mm

CCCCCCCCCCCCO[C@H]1C[C@@H](O)[C@H](O)[C@@H](CO)O1
MIC (Bacillus subtilis [1]): > 500 µg/mL | inhibition zone (IZ) (Bacillus subtilis [2]): 10 mm | inhibition zone (IZ) (Staphylococcus aureus [3]): <6.4 mm | MLC (Enterococcus faecalis [10]): >500 µg/mL | MIC (Enterococcus faecalis [10]): 31.3 µg/mL (≈ 94.1 µM) | inhibition zone (IZ) (Pyricularia oryzae): <6.4 mm | MLC (Listeria monocytogenes [9]): >500 µg/mL | MIC (Listeria monocytogenes [9]): 250 µg/mL (≈ 752 µM) | inhibition zone (IZ) (Bacillus cereus [4]): 10 mm | MIC (Staphylococcus aureus [5]): > 500 µg/mL | inhibition zone (IZ) (Pseudomonas aeruginosa): <6.4 mm | inhibition zone (IZ) (Enterococcus faecalis [6]): 17 mm | inhibition zone (IZ) (Salmonella enteritidis): <6.4 mm | Activity [11]: 13.5 | Activity [12]: 6.75 | inhibition zone (IZ) (Aspergillus niger): <6.4 mm | inhibition zone (IZ) (Listeria monocytogenes [7]): <6.4 mm | MIC (Bacillus cereus [8]): > 500 µg/mL | inhibition zone (IZ) (Candida albicans): 10 mm | inhibition zone (IZ) (Escherichia coli): <6.4 mm

CCCCCCCCO[C@@H]1C[C@@H](O)[C@H](O)[C@@H](CO)O1
inhibition zone (IZ) (Bacillus subtilis [2]): <6.4 mm | inhibition zone (IZ) (Staphylococcus aureus [3]): <6.4 mm | inhibition zone (IZ) (Pyricularia oryzae): <6.4 mm | inhibition zone (IZ) (Bacillus cereus [4]): <6.4 mm | inhibition zone (IZ) (Pseudomonas aeruginosa): <6.4 mm | inhibition zone (IZ) (Enterococcus faecalis [6]): <6.4 mm | inhibition zone (IZ) (Salmonella enteritidis): <6.4 mm | Activity [11]: 10.75 | Activity [12]: 3 | inhibition zone (IZ) (Aspergillus niger): <6.4 mm | inhibition zone (IZ) (Listeria monocytogenes [7]): <6.4 mm | inhibition zone (IZ) (Candida albicans): <6.4 mm | inhibition zone (IZ) (Escherichia coli): <6.4 mm

O=C(N[C@H](CO)[C@H](O)c1ccc([N+](=O)[O-])cc1)C(Cl)Cl [CHLORAMPHENICOL]
MLC (Bacillus subtilis [1]): >50 µg/mL | MIC (Bacillus subtilis [1]): 3.1 µg/mL (≈ 9.59 µM) | MLC (Enterococcus faecalis [10]): >50 µg/mL | MIC (Enterococcus faecalis [10]): 6.3 µg/mL (≈ 19.5 µM) | MLC (Listeria monocytogenes [9]): >50 µg/mL | MIC (Listeria monocytogenes [9]): 6.3 µg/mL (≈ 19.5 µM) | MLC (Staphylococcus aureus [5]): >50 µg/mL | MIC (Staphylococcus aureus [5]): 6.3 µg/mL (≈ 19.5 µM) | MLC (Bacillus cereus [8]): 12.5 µg/mL (≈ 38.7 µM) | MIC (Bacillus cereus [8]): 6.3 µg/mL (≈ 19.5 µM)

CCCCCCCCO[C@H]1C[C@@H](O)[C@H](O)[C@@H](CO)O1
MIC (Bacillus subtilis [1]): > 500 µg/mL | inhibition zone (IZ) (Bacillus subtilis [2]): 12 mm | inhibition zone (IZ) (Staphylococcus aureus [3]): <6.4 mm | MLC (Enterococcus faecalis [10]): >500 µg/mL | MIC (Enterococcus faecalis [10]): 31.3 µg/mL (≈ 113 µM) | inhibition zone (IZ) (Pyricularia oryzae): <6.4 mm | inhibition zone (IZ) (Bacillus cereus [4]): 11 mm | inhibition zone (IZ) (Pseudomonas aeruginosa): <6.4 mm | inhibition zone (IZ) (Enterococcus faecalis [6]): 14 mm | inhibition zone (IZ) (Salmonella enteritidis): <6.4 mm | inhibition zone (IZ) (Aspergillus niger): <6.4 mm | inhibition zone (IZ) (Listeria monocytogenes [7]): <6.4 mm | MIC (Bacillus cereus [8]): > 500 µg/mL | inhibition zone (IZ) (Candida albicans): <6.4 mm | inhibition zone (IZ) (Escherichia coli): <6.4 mm

CCCCCCCCCCCCO[C@H]1C[C@H](O)[C@@H](O)[C@H](C)O1
MLC (Bacillus subtilis [1]): 15.6 µg/mL (≈ 49.3 µM) | MIC (Bacillus subtilis [1]): 7.8 µg/mL (≈ 24.6 µM) | inhibition zone (IZ) (Bacillus subtilis [2]): 25 mm | inhibition zone (IZ) (Staphylococcus aureus [3]): 9 mm | MLC (Enterococcus faecalis [10]): >250 µg/mL | MIC (Enterococcus faecalis [10]): 15.6 µg/mL (≈ 49.3 µM) | inhibition zone (IZ) (Pyricularia oryzae): <6.4 mm | MLC (Listeria monocytogenes [9]): 62.5 µg/mL (≈ 197 µM) | MIC (Listeria monocytogenes [9]): 31.3 µg/mL (≈ 98.9 µM) | inhibition zone (IZ) (Bacillus cereus [4]): 27 mm | Activity (Bacillus cereus [13]): Active | inhibition zone (IZ) (Pseudomonas aeruginosa): <6.4 mm | inhibition zone (IZ) (Enterococcus faecalis [6]): 13 mm | inhibition zone (IZ) (Salmonella enteritidis): <6.4 mm | inhibition zone (IZ) (Aspergillus niger): <6.4 mm | inhibition zone (IZ) (Listeria monocytogenes [7]): 12 mm | MLC (Bacillus cereus [8]): 7.8 µg/mL (≈ 24.6 µM) | MIC (Bacillus cereus [8]): 7.8 µg/mL (≈ 24.6 µM) | inhibition zone (IZ) (Candida albicans): <6.4 mm | inhibition zone (IZ) (Escherichia coli): <6.4 mm

CCCCCCCCCCCCO[C@@H]1C[C@H](O)[C@@H](O)[C@H](C)O1
inhibition zone (IZ) (Bacillus subtilis [2]): <6.4 mm | inhibition zone (IZ) (Staphylococcus aureus [3]): <6.4 mm | inhibition zone (IZ) (Pyricularia oryzae): <6.4 mm | inhibition zone (IZ) (Bacillus cereus [4]): <6.4 mm | inhibition zone (IZ) (Pseudomonas aeruginosa): <6.4 mm | inhibition zone (IZ) (Enterococcus faecalis [6]): <6.4 mm | inhibition zone (IZ) (Salmonella enteritidis): <6.4 mm | inhibition zone (IZ) (Aspergillus niger): <6.4 mm | inhibition zone (IZ) (Listeria monocytogenes [7]): <6.4 mm | inhibition zone (IZ) (Candida albicans): <6.4 mm | inhibition zone (IZ) (Escherichia coli): <6.4 mm

CCCCCCCCCCCCO[C@@H]1C[C@@H](O)[C@H](O)[C@@H](CO)O1
inhibition zone (IZ) (Bacillus subtilis [2]): 9 mm | inhibition zone (IZ) (Staphylococcus aureus [3]): <6.4 mm | inhibition zone (IZ) (Pyricularia oryzae): <6.4 mm | inhibition zone (IZ) (Bacillus cereus [4]): <6.4 mm | inhibition zone (IZ) (Pseudomonas aeruginosa): <6.4 mm | inhibition zone (IZ) (Enterococcus faecalis [6]): <6.4 mm | inhibition zone (IZ) (Salmonella enteritidis): <6.4 mm | Activity [11]: 13.5 | Activity [12]: 7.75 | inhibition zone (IZ) (Aspergillus niger): <6.4 mm | inhibition zone (IZ) (Listeria monocytogenes [7]): 10 mm | inhibition zone (IZ) (Candida albicans): 9 mm | inhibition zone (IZ) (Escherichia coli): <6.4 mm
